Screening data: PubChem BioAssay, The Scripps Research Institute Molecular Screening Center
M5 ag: agonists of human muscarinic M5 receptor (CHRM5); P08912; CHO-K1 hM5 cells, Fluo-8 calcium fluorescence; 0% DMSO wells, 100% maximal acetylcholine response; activation, % at 3 µM; hit rate 0.19% among 360,000;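 active = activation above the run's mean over test compounds plus 3 SD, cut at about 23% in these data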;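 also: signal is peak over basal fluorescence ratio across the kinetic read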
M5 antag: blocks acetylcholine activation of human M5 receptor; P08912; CHO-hM5 cells, Fluo-8 calcium fluorescence, ACh EC80; inhibition, % at 3 µM; AID 624040; hit rate 0.59% among 360,000;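 active = inhibition above a per-plate cutoff, the mean of that plate's test compounds plus 3 SD, cut at about 27% in these data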;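 also: 0% = acetylcholine EC80 with DMSO and 100% = DMSO without agonist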
M4 ag: agonists of human muscarinic M4 receptor (CHRM4) | P08173 | activation, % at 3 µM | CHO-K1 hM4/Gqi5, Fluo-8 calcium fluorescence; vehicle 0%, full acetylcholine response 100% | hit rate 0.14% among 360,000;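 active = activation above the run mean over all test wells plus 3 SD, cut at about 32% in these data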;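 also: peak over basal fluorescence ratio per well then scaled between controls; 0% = DMSO wells and 100% = acetylcholine at EC100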
Target sequence (P08173 whole entry, looked up): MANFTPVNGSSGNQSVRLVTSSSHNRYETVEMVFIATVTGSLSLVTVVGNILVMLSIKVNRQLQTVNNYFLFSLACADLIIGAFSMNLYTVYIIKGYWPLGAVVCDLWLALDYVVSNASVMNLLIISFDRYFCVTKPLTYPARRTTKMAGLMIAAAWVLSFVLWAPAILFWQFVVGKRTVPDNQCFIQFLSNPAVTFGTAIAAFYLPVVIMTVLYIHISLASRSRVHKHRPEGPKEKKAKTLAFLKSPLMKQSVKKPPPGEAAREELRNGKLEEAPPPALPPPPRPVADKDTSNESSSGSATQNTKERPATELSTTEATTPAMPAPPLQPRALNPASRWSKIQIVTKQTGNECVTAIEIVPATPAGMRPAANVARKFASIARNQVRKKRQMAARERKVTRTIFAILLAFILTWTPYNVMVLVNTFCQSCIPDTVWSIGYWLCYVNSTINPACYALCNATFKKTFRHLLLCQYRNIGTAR
M5 PAM: positive allosteric modulators of human muscarinic M5 receptor. P08912. CHO-K1 hM5, Fluo-8 calcium, ACh EC20 PAM; 0% = ACh EC20, 100% = ACh EC100. activation, % at 3 µM. hit rate 0.3% among 360,000. AID 624038;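 active = activation above the run cutoff, the mean activation of all test compounds plus 3 SD, cut at about 18% in these data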
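Replicates: One well per compound, no replicates | System: Human M5 receptor in CHO-K1 cells | Benchmarks: Low control EC20 acetylcholine (0%), high control EC100 acetylcholine (100%) | Probe or stimulus: Acetylcholine, EC20 level | Times: Fluo-8 loading 80 min at 37 °C plus 30 min room temperature | Signal: Intracellular calcium via Fluo-8 fluorescence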
CHRM4 antagonist: CHRM4 antagonism in calcium assay | P08173 | CHO-hM4 cells, ACh EC80, Fluo-8 calcium fluorescence | inhibition, % at 3 µM | hit rate 0.73% among 360,000 | AID 624125;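 active = inhibition above its plate's cutoff, the mean inhibition of sample wells plus 3 SD, cut at about 27% in these data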;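 also: 0% = acetylcholine EC80 with DMSO and 100% = DMSO without agonist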
M4 PAM: potentiates acetylcholine response at human M4 receptor. hit rate 0.4% among 360,000. CHO-K1 hM4/Gqi5, Fluo-8 calcium fluorescence, ACh EC20; 0% = ACh EC20, 100% = maximal ACh. activation, % at 3 µM. AID 624126;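 active = activation above its plate's cutoff, the mean activation of sample wells plus 3 SD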
Active calls of the source: *. In the library only some 1.8% were active in any assay of this set; here they are far more common.

SMILES	M5 ag	M5 antag	M4 ag	M5 PAM	CHRM4 antagonist	M4 PAM
O=C(CSc1nnc2c(n1)[nH]c1ccccc12)OCc1ccccc1	1	1	1	2	-6	4
CCOc1ccc2c(c1)N(C(=O)CN1C(=O)CCC1=O)C(C)(C)C=C2C	-7	-5	-2	3	-5	10
Cc1ccc(S(=O)(=O)c2nnn3c2nc(NC2CCN(Cc4ccccc4)CC2)c2ccccc23)cc1C	-6	-2	3	-3	43*	-12
O=[N+]([O-])c1ccc(C[n+]2ccccc2)cc1	-3	-8	0	16	3	25*
COc1ccc(C2NC(=S)NC(O)(C(F)(F)F)C2C(=O)c2cccs2)cc1 (centres undefined)	-6	5	2	-16	43*	-37
C[C@@H]1COC(=O)[C@H](CC(=O)OC(C)(C)C)C/C=C\C[C@H](CC(=O)N(CCO)Cc2ccccc2)C(=O)N1	-5	15	0	3	4	11
COC(=O)[C@@]12C[C@@H](CC(=O)NCC34CC5CC(CC(C5)C3)C4)C(=O)N(CCc3ccc(OC)c(OC)c3)C1=CCC(C)(C)C2	0	5	2	-5	5	-8
CS(=O)(=O)N(CC(=O)NC1CC2CCC1C2)c1cccc(C(F)(F)F)c1 (centres undefined)	-3	1	1	0	0	-3
NC(=O)c1ccsc1NC(=O)COC(=O)/C=C/c1ccc([N+](=O)[O-])cc1	2	18	18	-18	4	-22
Cc1nn(C)c(C)c1N1C(=O)c2cccc3c(N)ccc(c23)C1=O	38*	28*	82*	-15	28*	-32
O=C(C=Cc1ccc2c(c1)OCO2)c1ccccc1	2	-1	1	0	-4	-2
CN1CCN(c2ncnc3scc(-c4ccccc4Cl)c23)CC1	-8	30*	4	-16	4	-10
CCn1ccnc1CN(C)C(=O)c1ccc(OC2CCN(CCc3ccccc3)CC2)cc1	-11	47*	1	-16	43*	-12
CCN(CC(=O)Nc1ccc(NC(C)=O)cc1)C(=O)c1ccc(N(C)S(=O)(=O)c2ccc(C)cc2)cc1	-2	10	1	1	1	-2
Cc1[nH]c2c(C)cccc2c1CCNC(=O)c1ccc2c(c1[N+](=O)[O-])C(=O)c1ccccc1C2=O	0	4	2	-1	29*	-10
O=C(Cc1nnc(NC(=O)Nc2ccccc2F)s1)NCc1ccccc1	-4	9	1	-8	10	-7
CCOC(=O)c1c(NC(=O)c2ccc(S(=O)(=O)N3CCOCC3)cc2)sc2c1CCN(C)C2	2	-4	2	0	-18	19*
O=C(C1CCN(S(=O)(=O)c2cnc[nH]2)CC1)N1CCN(c2ccc([N+](=O)[O-])cc2)CC1	-4	12	1	-2	-9	14*
CCOc1ccc(C2CC=C(C(C)=O)CN2S(=O)(=O)c2ccc(C)cc2)cc1 (centres undefined)	-4	4	4	-8	2	0
OC(C#CCN1CCOCC1)(c1ccccc1)C1CC1 (centres undefined)	-4	0	0	2	5	2
CCCN(C#N)c1nc(NCC)nc(NC(C)C)n1	9	53*	0	-1	-2	10
CSc1nsc(SC)c1C(=O)Nc1ccc(C(C)(C)C)cc1	-11	4	-1	-10	3	-12
Cc1ccc(CNC(=O)C2COc3ccccc3O2)cc1 (centres undefined)	1	11	0	4	4	-3
CN(CC(=O)Nc1ccc(C#N)cc1)Cc1ccc(Cl)c(Cl)c1	-9	0	6	-22	43*	-17
COc1ccccc1C(CNC(=O)c1cccc(S(=O)(=O)Nc2ccc(C)cc2)c1)N1CCCC1 (centres undefined)	-10	28*	2	-33	19	-9
SMILES	M5 ag	M5 antag	M4 ag	M5 PAM	CHRM4 antagonist	M4 PAM
CCC(C)[C@@H](C(=O)Nc1ccc2c(c1)OCO2)N1Cc2ccccc2C1=O (some centres undefined)	-2	0	-2	-3	-19	19*
CCOC(=O)C1(C)CCN1C(=O)c1ccc(OC)c(C(F)(F)F)c1 (centres undefined)	1	0	2	-6	-7	1
CC1CCN(c2ccc3c(c2)S(=O)(=O)c2cccc(C(=O)NC[C@@H]4CCCO4)c2C3=O)CC1	12	24	28	-30	16	-14
Cc1ccc(-c2nn(-c3ccccc3)cc2CN(Cc2ccccc2)C(=O)c2ccco2)o1	2	10	10	-13	52*	-27
CCc1nc2c(OCc3ccc4c(c3)OCO4)cccn2c1N(C=O)Cc1ccc(OC)cc1	-2	7	3	-4	-4	-2
Fc1ccc(-n2nnnc2-c2cnc(-c3cccs3)nc2C(F)(F)F)cc1	2	47*	14	-23	48*	-20
COCc1nc2sc3c(c2c(=O)[nH]1)CCCC3	1	13	10	-13	-6	-7
Oc1ccc(Cl)cc1C=Nc1ccc2c3c(cccc13)CC2	53*	35*	71*	-14	36*	-25
CC(Nc1ncnc2sccc12)c1ccccc1 (centres undefined)	6	33*	13	-12	14	-4
COC(=O)C(Cc1ccccc1)NC(=O)C12CC3CC(CC(C3)C1)C2 (centres undefined)	0	-6	0	9	-8	22*
CC1CCN(CCNC(=O)c2ccc3c(=O)n(Cc4ccc(Cl)cc4)c(=S)[nH]c3c2)CC1	2	17	59*	-15	29*	-22
O=C(NC1CCCCCCC1)c1cc(COc2ccc3ncccc3c2)on1	-4	36*	13	-33	34*	-26
CC(=O)c1c(C)[nH]c(C(=O)Nc2cccc(C)n2)c1C	-3	10	4	-10	-21	1
C[C@H](CO)N1C[C@H](C)[C@@H](CN(C)Cc2ccncc2)OCCCC[C@H](C)Oc2ccc(NC(=O)CCCN(C)C)cc2C1=O	1	0	1	2	-3	4
Cc1snc(SCc2ccc(F)cc2)c1C#N	-3	-4	-1	2	-11	18*
O=C(/C=C/c1ccc(Cl)cc1Cl)NCCN1CCOCC1	-2	-6	1	1	-13	30*
CC(=O)c1ccc(NC(=S)NCc2ccc(Cl)cc2Cl)cc1	8	29*	18	-25	18	-18
Cc1ccccc1NC(=S)NCc1ccccc1	-7	0	1	5	-10	7
O=C(Cc1cccs1)N[C@@H]1c2ccccc2CC[C@H]1OCc1ccccc1	-3	0	3	-4	-9	0
